Assay results from ChEMBL document CHEMBL4229342, “Synthesis of novel proxyphylline derivatives with dual Anti-Candida albicans and anticancer activity” (Eur J Med Chem, 2018).
≈ marks a conversion by molar mass, not a printed value.

Assays:
CCRF-CEM [1] = assay: Antiproliferative activity against human CCRF-CEM cells assessed as cell viability at 25 uM after 72 hrs by MTT assay; type: functional; settings: read-out: Activity
Outline: (§1)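 MTT viability assay in CCRF-CEM and MCF-7 cells after 72 h exposure at 25, 50, 100 and 200 µM. Results are relative to control cells without inhibitor in 0.5% DMSO. Done in triplicate; values are means ± SD of three independent experiments.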

CCRF-CEM [2] = assay: Antiproliferative activity against human CCRF-CEM cells assessed as cell viability at 50 uM after 72 hrs by MTT assay; type: functional; settings: read-out: Activity; outline: as §1
CCRF-CEM [3] = assay: Antiproliferative activity against human CCRF-CEM cells assessed as cell viability at 100 uM after 72 hrs by MTT assay; type: functional; settings: read-out: Activity; outline: as §1
CCRF-CEM [4] = assay: Antiproliferative activity against human CCRF-CEM cells assessed as cell viability at 200 uM after 72 hrs by MTT assay; type: functional; settings: read-out: Activity; outline: as §1
MCF7 [5] = assay: Antiproliferative activity against human MCF7 cells assessed as cell viability at 25 uM after 72 hrs by MTT assay; type: functional; settings: MCF7, 72 h, read-out: Activity; outline: as §1
MCF7 [6] = assay: Antiproliferative activity against human MCF7 cells assessed as cell viability at 50 uM after 72 hrs by MTT assay; type: functional; settings: MCF7, 72 h, read-out: Activity; outline: as §1
MCF7 [7] = assay: Antiproliferative activity against human MCF7 cells assessed as cell viability at 100 uM after 72 hrs by MTT assay; type: functional; settings: MCF7, 72 h, read-out: Activity; outline: as §1
MCF7 [8] = assay: Antiproliferative activity against human MCF7 cells assessed as cell viability at 200 uM after 72 hrs by MTT assay; type: functional; settings: MCF7, 72 h, read-out: Activity; outline: as §1
MCF7 [9] = assay: Antiproliferative activity against human MCF7 cells after 72 hrs by MTT assay; type: functional, cell-based; settings: MCF7, 72 h
Outline: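 EC50 was derived from a repeat 72 h MTT assay in CCRF-CEM or MCF-7 cells. It is the concentration killing 50% of tumour cells compared with control cells incubated without inhibitor in 0.5% DMSO.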

Candida albicans [10] = assay: Growth inhibition of Candida albicans ATCC 90028 at 16 ug/ml incubated for 18 hrs at 35 degC by broth microdilution method relative to control; type: functional; settings: ATCC 90028, 18 h, read-out: GI
Candida albicans [11] = assay: Growth inhibition of Candida albicans ATCC 90028 at 16 ug/ml incubated for 48 hrs at 35 degC by broth microdilution method relative to control; type: functional; settings: ATCC 90028, 48 h, read-out: GI
Candida albicans [12] = assay: Growth inhibition of Candida albicans ATCC 90028 at 8 ug/ml incubated for 18 hrs at 35 degC by broth microdilution method relative to control; type: functional; settings: ATCC 90028, 18 h, read-out: GI
Candida albicans [13] = assay: Growth inhibition of Candida albicans ATCC 90028 at 8 ug/ml incubated for 48 hrs at 35 degC by broth microdilution method relative to control; type: functional; settings: ATCC 90028, 48 h, read-out: GI
Candida albicans [14] = assay: Growth inhibition of Candida albicans ATCC 90028 at 4 ug/ml incubated for 18 hrs at 35 degC by broth microdilution method relative to control; type: functional; settings: ATCC 90028, 18 h, read-out: GI
Candida albicans [15] = assay: Growth inhibition of Candida albicans ATCC 90028 at 8 ug/ml incubated for 4 hrs at 35 degC by broth microdilution method relative to control; type: functional; settings: ATCC 90028, 4 h, read-out: GI
Candida albicans [16] = assay: Growth inhibition of Candida albicans ATCC 90028 at 2 ug/ml incubated for 18 hrs at 35 degC by broth microdilution method relative to control; type: functional; settings: ATCC 90028, 18 h, read-out: GI
Candida albicans [17] = assay: Growth inhibition of Candida albicans ATCC 90028 at 2 ug/ml incubated for 4 hrs at 35 degC by broth microdilution method relative to control; type: functional; settings: ATCC 90028, 4 h, read-out: GI
Candida albicans [18] = assay: Growth inhibition of Candida albicans ATCC 90028 at 1 ug/ml incubated for 18 hrs at 35 degC by broth microdilution method relative to control; type: functional; settings: ATCC 90028, 18 h, read-out: GI
Candida albicans [19] = assay: Growth inhibition of Candida albicans ATCC 90028 at 1 ug/ml incubated for 4 hrs at 35 degC by broth microdilution method relative to control; type: functional; settings: ATCC 90028, 4 h, read-out: GI
Candida albicans [20] = assay: Growth inhibition of Candida albicans ATCC 90028 at 0.5 ug/ml incubated for 4 hrs at 35 degC by broth microdilution method relative to control; type: functional; settings: ATCC 90028, 4 h, read-out: GI
Candida albicans [21] = assay: Growth inhibition of Candida albicans ATCC 90028 at 0.25 ug/ml incubated for 4 hrs at 35 degC by broth microdilution method relative to control; type: functional; settings: ATCC 90028, 4 h, read-out: GI
Candida albicans [22] = assay: Growth inhibition of Candida albicans ATCC 90028 at 0.125 ug/ml incubated for 18 hrs at 35 degC by broth microdilution method relative to control; type: functional; settings: ATCC 90028, 18 h, read-out: GI
Candida albicans [23] = assay: Growth inhibition of Candida albicans ATCC 90028 at 0.125 ug/ml incubated for 4 hrs at 35 degC by broth microdilution method relative to control; type: functional; settings: ATCC 90028, 4 h, read-out: GI
Candida albicans [24] = assay: Growth inhibition of Candida albicans ATCC 90028 at 0.0625 ug/ml incubated for 18 hrs at 35 degC by broth microdilution method relative to control; type: functional; settings: ATCC 90028, 18 h, read-out: GI
Candida albicans [25] = assay: Growth inhibition of Candida albicans ATCC 90028 at 0.0625 ug/ml incubated for 4 hrs at 35 degC by broth microdilution method relative to control; type: functional; settings: ATCC 90028, 4 h, read-out: GI
Candida albicans [26] = assay: Growth inhibition of Candida albicans ATCC 90028 at 0.0313 ug/ml incubated for 18 hrs at 35 degC by broth microdilution method relative to control; type: functional; settings: ATCC 90028, 18 h, read-out: GI
Candida albicans [27] = assay: Growth inhibition of Candida albicans ATCC 90028 at 0.0313 ug/ml incubated for 4 hrs at 35 degC by broth microdilution method relative to control; type: functional; settings: ATCC 90028, 4 h, read-out: GI
Candida albicans [28] = assay: Growth inhibition of Candida albicans ATCC 90028 at 4 uM incubated for 48 hrs at 35 degC by broth microdilution method relative to control; type: functional; settings: ATCC 90028, 48 h
Candida albicans [29] = assay: Fungicidal activity against Candida albicans ATCC 90028 assessed as drug level causing 3 fold reduction in bacterial count after 48 hrs at 35 degC; type: functional; settings: ATCC 90028, 48 h
Candida albicans [30] = assay: Antifungal activity against Candida albicans ATCC 90028 assessed as reduction in cell viability at 1022.5 to 0.06 uM after 48 hrs in presence of ergosterol by XTT assay; type: functional; settings: ATCC 90028, 48 h
[31] = Toxicity in Galleria mellonella larvae infected with Candida albicans ATCC 90028 infected with 31 uM compound pre-treated cell suspensions assessed as survival incubated in dark for 144 hrs at 30 degC and measured every 24 hrs; type: organism-based; settings: in vivo
[32] = Toxicity in Galleria mellonella larvae infected with Candida albicans ATCC 90028 infected with 20 uM compound pre-treated cell suspensions assessed as survival incubated in dark for 144 hrs at 30 degC and measured every 24 hrs; type: organism-based; settings: in vivo
Vero = assay: Cytotoxicity in African green monkey Vero cells up to 64 ug/ml incubated for 3 to 18 hrs by XTT assay; type: cell-based; settings: chlorocebus sabaeus
Candida albicans [33] = assay: Inhibition of cell adhesion of Candida albicans ATCC 90028 to African green monkey Vero cells at 2 ug/ml relative to untreated control; type: functional; settings: ATCC 90028, Vero
Candida albicans [34] = assay: Inhibition of cell adhesion of Candida albicans ATCC 90028 to African green monkey Vero cells at 0.0625 ug/ml relative to untreated control; type: functional; settings: ATCC 90028, Vero
Candida albicans [35] = assay: Inhibition of cell adhesion of Candida albicans ATCC 90028 to African green monkey Vero cells at 16 ug/ml relative to untreated control; type: functional; settings: ATCC 90028, Vero
Candida albicans [36] = assay: Inhibition of biofilm formation of Candida albicans ATCC 90028 after 48 hrs by XTT assay; type: functional, organism-based; settings: ATCC 90028, 48 h

SMILES: CC(Cn1cnc2c1c(=O)n(C)c(=O)n2C)OCc1cn(CCCn2nc3c(Br)c(Br)c(Br)c(Br)c3n2)nn1 (configuration not stated)
- viability at 25 µM (CCRF-CEM [1]): 0%
- viability at 50 µM (CCRF-CEM [2]): 0%
- viability at 100 µM (CCRF-CEM [3]): 0%
- viability at 200 µM (CCRF-CEM [4]): 0%
- viability at 25 µM (MCF7 [5]): 58.3%
- viability at 50 µM (MCF7 [6]): 59.8%
- viability at 100 µM (MCF7 [7]): 59.1%
- viability at 200 µM (MCF7 [8]): 53.7%
- EC50 (MCF7 [9]): 80 µM
- inhibition of growth at 16 µg/mL (Candida albicans [10]): 100%
- inhibition of growth at 16 µg/mL (Candida albicans [11]): 100%
- inhibition of growth at 8 µg/mL (Candida albicans [12]): 100%
- inhibition of growth at 8 µg/mL (Candida albicans [13]): 99.9%
- inhibition of growth at 4 µg/mL (Candida albicans [14]): 100%
- inhibition of growth at 8 µg/mL (Candida albicans [15]): 99.1%
- inhibition of growth at 2 µg/mL (Candida albicans [16]): 99.9%
- inhibition of growth at 2 µg/mL (Candida albicans [17]): 99.1%
- inhibition of growth at 1 µg/mL (Candida albicans [18]): 99.4%
- inhibition of growth at 1 µg/mL (Candida albicans [19]): 99.1%
- inhibition of growth at 0.5 µg/mL (Candida albicans [20]): 99.1%
- inhibition of growth at 0.25 µg/mL (Candida albicans [21]): 99.1%
- inhibition of growth at 0.125 µg/mL (Candida albicans [22]): 99.1%
- inhibition of growth at 0.125 µg/mL (Candida albicans [23]): 99%
- inhibition of growth at 0.0625 µg/mL (Candida albicans [24]): 99.2%
- inhibition of growth at 0.0625 µg/mL (Candida albicans [25]): 99%
- inhibition of growth at 0.0313 µg/mL (Candida albicans [26]): 99.1%
- inhibition of growth at 0.0313 µg/mL (Candida albicans [27]): 99.1%
- MIC (Candida albicans [28]): 10 µM (≈ 7.94 µg/mL)
- MFC (Candida albicans [29]): 5 µM (≈ 3.97 µg/mL)
- MIC (Candida albicans [30]): 8 µM
- survival at 24 h, 31 µM [31]: 90 to 100%
- survival at 24 h, 20 µM [32]: 90 to 100%
- Activity (Vero): Non-Toxic
- inhibition at 2 µg/mL (Candida albicans [33]): 89%
- inhibition at 0.0625 µg/mL (Candida albicans [34]): 89%
- inhibition at 16 µg/mL (Candida albicans [35]): 100%
- IC50 (Candida albicans [36]): 20 µM
